Bioassay records from PubChem BioAssay.
The sample as a whole holds a higher share of hits than the screen did.
T cruzi growth-1 – blocks T. cruzi growth in NIH3T3 culture. T. cruzi beta-gal in NIH3T3, GalScreen luminescence, 90 h. inhibition, % at 8.34 µM. 5.9% of 77,000 active. AID 624255;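 active means mean inhibition above about 93%, with at least 55% of replicates each passing it, limit read from the data, passing the limit was not always enough; inconclusive means only one of those two conditions holds; inactive means neither condition holds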
IDH1 R132H inh – inhibitors of human IDH1 R132H; O75874; IDH1 R132H reductase, diaphorase/resazurin fluorescence, 60 min; inhibition, % at 10 µM; 0.18% of 70,000 active; AID 624101; in the data active means inhibition above about 34%; inconclusive means no clear call, values can overlap the other calls; inactive means below about 11%;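 further: 0% = DMSO and 100% = no enzyme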
Target sequence (O75874 whole entry R132H): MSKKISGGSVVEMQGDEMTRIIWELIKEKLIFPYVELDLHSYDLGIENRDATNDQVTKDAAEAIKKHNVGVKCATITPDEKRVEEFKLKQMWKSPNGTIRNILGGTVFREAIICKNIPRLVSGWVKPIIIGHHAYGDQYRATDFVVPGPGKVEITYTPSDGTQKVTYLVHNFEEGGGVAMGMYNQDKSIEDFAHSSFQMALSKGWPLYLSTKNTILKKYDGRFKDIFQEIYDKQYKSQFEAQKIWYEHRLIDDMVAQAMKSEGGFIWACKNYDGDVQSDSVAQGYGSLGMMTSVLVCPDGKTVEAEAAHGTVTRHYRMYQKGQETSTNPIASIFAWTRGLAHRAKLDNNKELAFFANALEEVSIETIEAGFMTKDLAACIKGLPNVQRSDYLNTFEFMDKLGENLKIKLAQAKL
GASC1 inh – inhibitors of human demethylase GASC-1 KDM4C; GST-KDM4C 2-372, H3K9me3 peptide, LANCE TR-FRET; inhibition, % at 12.5 µM; 0.15% of 96,000 active;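 active means mean replicate inhibition above about 25%, with at least 55% of replicates also reaching it, limit read from the data, passing the limit was not always enough; inconclusive means only one of those two conditions met; inactive means neither condition met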
Target sequence (Q9H3R0 2-372 limits assumed): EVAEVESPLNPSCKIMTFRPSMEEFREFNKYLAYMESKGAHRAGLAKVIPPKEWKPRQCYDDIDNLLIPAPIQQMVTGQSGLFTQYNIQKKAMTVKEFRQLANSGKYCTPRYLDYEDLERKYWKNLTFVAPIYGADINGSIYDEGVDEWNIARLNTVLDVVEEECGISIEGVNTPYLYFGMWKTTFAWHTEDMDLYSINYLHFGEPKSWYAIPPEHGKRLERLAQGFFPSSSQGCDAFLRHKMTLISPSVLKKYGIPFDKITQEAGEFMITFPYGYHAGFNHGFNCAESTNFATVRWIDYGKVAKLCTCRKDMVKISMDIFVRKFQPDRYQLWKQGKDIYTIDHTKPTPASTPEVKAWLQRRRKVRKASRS
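System: N-terminal GST-fused human GASC-1 (KDM4C) fragment, residues 2-372; amount: enzyme final amount 10 nM; incubation: reaction 30 min RT, detection step 1 h RT; medium: HEPES buffer, pH 7.5, plus ascorbate; technique: LANCE TR-FRET, Eu antibody, ULight-streptavidin, EDTA, ex 340 nm, em 618/671 nm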
T cruzi growth-2 – inhibitors of T. cruzi proliferation; shares compounds with T cruzi growth-1; T. cruzi beta-gal in NIH3T3, GalScreen luminescence, 90 h; inhibition, % at 8.35 µM; 72% of 5,600 active; AID 651739;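 active means mean replicate inhibition above about 95% and at least 55% of replicates individually reaching it, limit read from the data; inconclusive means only one of the two criteria is met; inactive means neither criterion is met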
T cruzi growth-3 – inhibitors of T. cruzi proliferation; shares compounds with T cruzi growth-1; T. cruzi beta-gal in NIH3T3, GalScreen luminescence, 90 h; inhibition, % at 2.09 µM; 21% of 5,600 active;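 active means mean inhibition above about 95%, with at least 55% of replicates also reaching it, limit read from the data; inconclusive means meets just one of the two conditions; inactive means meets neither condition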;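 further: plate controls were neutral control median for no effect and positive control median for full effect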
NIH3T3 tox – kills mouse NIH/3T3 fibroblasts. NIH/3T3 viability, CellTiter-Glo ATP luminescence, 90 h. cytotoxicity (signal decrease), % at 8.35 µM. 14% of 5,600 active. shares compounds with T cruzi growth-1. AID 651742;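 active means mean signal decrease across replicates above about 35% based on untreated-well scatter, with enough replicates individually passing, limit read from the data; inconclusive means no rule stated though some were filed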;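 further: 0% = median of neutral control wells and 100% = median of positive control wells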
NIH3T3 tox 2 – cytotoxicity in mouse NIH/3T3 fibroblasts; shares compounds with T cruzi growth-1; NIH/3T3 viability, CellTiter-Glo ATP luminescence, 90 h; inhibition, % at 24.9 µM; 56% of 5,600 active; AID 651744;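 active means mean loss of cell viability signal at or above a set limit, and enough replicates individually reaching it; inconclusive means meets only the mean limit or only the replicate share; inactive means meets neither condition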;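 further: 0% = median of neutral control wells and 100% = median of positive control wells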
* hit, by the source's call; ? = inconclusive; / = no result shown; ! = a repeat was not active.

SMILES | T cruzi growth-1 | IDH1 R132H inh | GASC1 inh | T cruzi growth-2 | T cruzi growth-3 | NIH3T3 tox | NIH3T3 tox 2
Cc1cccc(S(=O)(=O)N(C)C[C@@H]2OCc3ccccc3-c3c(n(C)c4ccccc34)C(=O)N([C@H](C)CO)C[C@@H]2C)c1 | ? | / | -4 | 99* | 106* | 25 | 78*
CCn1c(SCC(=O)Nc2cccc(F)c2)nnc1-c1ccc(Cl)cc1Cl | / | 0 | / | / | / | / | /
CC1=CC(C)(C)Nc2ccc(OC(=O)CN3C(=O)c4cccc([N+](=O)[O-])c4C3=O)cc21 | / | 0 | / | / | / | / | /
CCCC#Cc1ccc([C@H]2[C@@H](CO)N3CCCCN(S(=O)(=O)c4ccccc4C)C[C@H]23)cc1 | 108* | / | -2 | 103* | ? | 52* | 103*
C[C@@H]1CN([C@H](C)CO)C(=O)c2c(c3ccccc3n2C)-c2ccccc2CO[C@H]1CN(C)S(=O)(=O)c1cccc(F)c1 | 66 | 0 | -1 | / | / | / | /
C[C@@H]1CCCCO[C@@H](CN(C)C(=O)Nc2cccc3ccccc23)[C@H](C)CN([C@H](C)CO)C(=O)c2cc(NS(=O)(=O)c3cccs3)ccc2O1 | 105* | / | -2 | 105* | 106* | -33 | -17
CN(C)CC#Cc1ccc([C@H]2[C@H]3CN(C(=O)Nc4ccccc4F)CCCCN3[C@H]2CO)cc1 | 21 | / | 5 | / | / | / | /
COc1ccc2c3c(n(C)c2c1)[C@H](CO)N(Cc1cccnc1)CC31CN(C(=O)NC(C)C)C1 | / | / | 1 | / | / | / | /
O=C(c1cccc(F)c1)N1CCCCN2[C@H](CO)[C@H](c3ccc(-c4cccnc4)cc3)[C@@H]2C1 | ? | / | 0 | 103* | 95 | -4 | -17
C[C@H](CO)N1C[C@H](C)[C@@H](CN(C)C(=O)Nc2ccc(F)cc2)OCCCC[C@H](C)Oc2ccc(NC(=O)Cc3ccccc3)cc2C1=O | 98* | / | -2 | ? | 45 | -14 | 4
C[C@@H]1CCCCO[C@H](CN(C)S(=O)(=O)c2ccc(Cl)cc2)[C@@H](C)CN([C@H](C)CO)C(=O)c2cc(NS(=O)(=O)c3ccccc3)ccc2O1 | 57 | / | -2 | / | / | / | /
C[C@@H]1CN([C@H](C)CO)S(=O)(=O)c2ccc(C3=CCCCC3)cc2O[C@@H]1CN(C)S(=O)(=O)c1ccc(F)cc1 | 119* | / | 0 | 101* | 107* | 16 | 61*
CSc1ccccc1NC(=O)CN(c1cccc2ccccc12)S(C)(=O)=O | / | 0 | / | / | / | / | /
CCc1ccc(-n2nc3ccc(NC(=O)COc4ccccc4[N+](=O)[O-])cc3n2)cc1 | / | 0 | / | / | / | / | /
Cc1ccc(S(=O)(=O)N(C)C[C@H]2OCCCC[C@@H](C)Oc3ccc(NC(=O)Nc4ccc(F)cc4)cc3C(=O)N([C@H](C)CO)C[C@H]2C)cc1 | / | / | -1 | / | / | / | /
C[C@@H]1CCCCO[C@@H](CN(C)S(=O)(=O)c2ccccc2)[C@@H](C)CN([C@H](C)CO)C(=O)c2cc(NC(=O)Nc3ccc(F)cc3)ccc2O1 | 87 | / | 1 | / | / | / | /
COc1ccc([N+](=O)[O-])cc1NC(=O)CN(C)S(=O)(=O)c1ccc(Br)cc1 | / | 0 | / | / | / | / | /
CN(C)CC(=O)Nc1ccc2c(c1)[C@H]1C[C@H](CC(=O)NCc3ccccn3)O[C@H](CO)[C@H]1O2 | / | 0 | 1 | / | / | / | /
O=C(C[C@H]1C[C@H]2c3cc(NC(=O)Nc4ccc(C(F)(F)F)cc4)ccc3O[C@H]2[C@@H](CO)O1)NCc1ccc(Cl)cc1 | 67 | -1 | 0 | / | / | / | /
Cc1ccc(C(=O)CSc2nnc(-c3ccccc3[N+](=O)[O-])o2)cc1 | / | 0 | / | / | / | / | /
CNC[C@H]1Oc2cc(C#Cc3ccncc3)ccc2S(=O)(=O)N([C@H](C)CO)C[C@H]1C | / | / | 2 | / | / | / | /
O=C(C[C@H]1CC[C@@H]2[C@H](COC[C@@H](O)CN2Cc2ccc3c(c2)OCO3)O1)Nc1ccc(-c2ccccc2)cc1 | 89 | / | 2 | / | / | / | /
COc1ccc(NC(=O)N2CCCCN3[C@H](C2)[C@H](c2ccc(C#Cc4ccccc4)cc2)[C@@H]3CO)cc1 | 99* | / | / | 109* | 57 | 27 | 56*
CC(C)(C)S(=O)(=O)Cc1nc(-c2cccc(F)c2)cs1 | / | 2 | / | / | / | / | /
C[C@@H]1CCCCO[C@@H](CN(C)Cc2ccc(C(F)(F)F)cc2)[C@@H](C)CN([C@H](C)CO)C(=O)c2cc(NS(=O)(=O)c3ccc(Cl)cc3)ccc2O1 | 108* | / | -1 | 95* | 110* | 25 | 102*
SMILES | T cruzi growth-1 | IDH1 R132H inh | GASC1 inh | T cruzi growth-2 | T cruzi growth-3 | NIH3T3 tox | NIH3T3 tox 2
C[C@H]1CN([C@@H](C)CO)S(=O)(=O)c2ccc(C#CC3CCCC3)cc2O[C@@H]1CN(C)C | 100* | -1 | 0 | 105* | 53 | -4 | 104*
Cc1cc(NC(=O)NCCCN2CCN(C3CCCCC3)CC2)ccc1Cl | / | 0 | / | / | / | / | /
C[C@H](CO)N1C[C@H](C)[C@H](CN(C)Cc2ccncc2)Oc2c(NC(=O)c3nc4ccccc4s3)cccc2C1=O | / | / | 1 | / | / | / | /
O=C(CSc1nc(C(F)(F)F)cc(=O)[nH]1)Nc1ccc(F)cc1 | / | 2 | / | / | / | / | /
O=C(CN1CCOCC1)N1CCCCN2[C@H](C1)[C@H](c1ccc(C#Cc3ccccc3F)cc1)[C@@H]2CO | 107* | / | 0 | 55 | 22 | 32 | 89*
COc1ccc(NC(=O)Nc2ccc3c(c2)C(=O)N([C@@H](C)CO)C[C@@H](C)[C@H](CN(C)Cc2ccc(C(F)(F)F)cc2)OCCCC[C@@H](C)O3)cc1 | 72 | 0 | 0 | / | / | / | /
C[C@H](CO)N1C[C@H](C)[C@@H](CN(C)Cc2ccncc2)Oc2ccc(NC(=O)c3ccncc3)cc2CC1=O | 10 | 1 | -1 | / | / | / | /
CCN(CC(=O)Nc1cccc(Cl)c1C)S(=O)(=O)c1ccc(C)cc1 | / | -1 | / | / | / | / | /
O=C(c1ccc(F)cc1)N1CCCCN2[C@@H](CO)[C@H](c3ccc(C#CC4(O)CCCC4)cc3)[C@@H]2C1 | 62 | / | 2 | / | / | / | /
COc1ccc(S(=O)(=O)N(C)C[C@@H]2Oc3cc(C#CC4CCCCC4)ccc3S(=O)(=O)N([C@@H](C)CO)C[C@@H]2C)cc1 | 111*! | 1 | 3 | 92 | 78 | -10 | 59*
COc1cc(/C=N/NC(=O)CCCCCC(=O)NO)ccc1O | / | -1 | / | / | / | / | /
Cc1ccc(-c2ccc3c(c2)O[C@@H](CN(C)C(=O)Nc2ccc(F)cc2)[C@H](C)CN([C@@H](C)CO)S3(=O)=O)cc1 | 119* | / | -4 | 95* | 42 | 43* | 35*
C[C@@H]1CCCCO[C@@H](CN(C)C(=O)Cc2ccccc2)[C@@H](C)CN([C@H](C)CO)C(=O)c2cc(NC(=O)Nc3cccc4ccccc34)ccc2O1 | 54 | / | -2 | / | / | / | /
CCN1CCN(C(=S)c2cc(I)c(OCC(=O)Nc3cccc(C)c3)c(OC)c2)CC1 | / | -1 | / | / | / | / | /
C[C@H]1CN([C@@H](C)CO)C(=O)c2cccc(NC(=O)CCCCCC(=O)Nc3ccccc3N)c2O[C@@H]1CN(C)S(=O)(=O)c1ccccc1 | / | / | -1 | / | / | / | /
O=C(Nc1sc2c(c1C(=O)NCc1cccnc1)CCCCC2)c1ccccc1 | / | 0 | / | / | / | / | /
CCCC#Cc1ccc([C@@H]2[C@H](C#N)N(C(=O)C3CCC3)[C@H]2CO)cc1 | ? | / | 0 | 101* | 105* | 26 | 30*
